# Source: ChEMBL document CHEMBL1125769 (J Med Chem, 1991)
# Numbered stars: 1 amine (or outer) side, 2 acyl side, 3 side chain; on linkers, the order of the positions; unused ones are H or OH. Square brackets hold non-standard residues; d marks the D form. Peptide text beside a SMILES is read from it. X2 = O=C([C@H]1C[S+]([O-])CN1[*:1])[*:2]; Thz(5,5-Me2) = CC1(C)SCN[C@@H]1C(=O)O; Pen = CC(C)(S)[C@H](N)C(=O)O; NMeA = CN[C@@H](C)C(=O)O; Ac5c = NC1(C(=O)O)CCCC1; Aib = CC(C)(N)C(=O)O; Sar = CNCC(=O)O
# How the values were obtained:
# Angiotensin II receptor = biological target: T1, Angiotensin II receptor (Rattus norvegicus, UniProt P29089+P25095+P35351); assay: In vitro antagonist activity (ANG II like) expressed as percent activity relative to ANG II in rabbit aorta strip assay.; type: functional, tissue-based
# T1 sequence (P29089 whole entry): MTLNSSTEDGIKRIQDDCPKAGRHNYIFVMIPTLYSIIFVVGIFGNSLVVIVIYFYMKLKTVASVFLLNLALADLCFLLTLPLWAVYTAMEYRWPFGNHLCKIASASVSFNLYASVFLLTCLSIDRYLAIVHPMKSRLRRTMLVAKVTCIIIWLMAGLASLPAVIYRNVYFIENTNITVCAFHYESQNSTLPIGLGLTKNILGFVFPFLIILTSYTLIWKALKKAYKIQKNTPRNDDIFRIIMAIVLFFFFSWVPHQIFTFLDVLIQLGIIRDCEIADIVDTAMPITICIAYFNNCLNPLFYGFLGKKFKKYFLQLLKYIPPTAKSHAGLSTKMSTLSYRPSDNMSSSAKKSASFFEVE
# T1 sequence (P25095 whole entry): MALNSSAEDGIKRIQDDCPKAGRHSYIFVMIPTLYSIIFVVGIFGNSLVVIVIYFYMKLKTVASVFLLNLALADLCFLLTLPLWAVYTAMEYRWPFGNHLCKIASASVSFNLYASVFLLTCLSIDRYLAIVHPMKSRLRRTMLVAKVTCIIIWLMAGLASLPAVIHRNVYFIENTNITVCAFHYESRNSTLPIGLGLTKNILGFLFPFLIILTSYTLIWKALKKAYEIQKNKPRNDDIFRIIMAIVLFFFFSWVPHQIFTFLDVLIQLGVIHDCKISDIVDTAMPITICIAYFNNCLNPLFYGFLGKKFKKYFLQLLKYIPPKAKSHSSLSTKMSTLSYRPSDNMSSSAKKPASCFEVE
# T1 sequence (P35351 whole entry): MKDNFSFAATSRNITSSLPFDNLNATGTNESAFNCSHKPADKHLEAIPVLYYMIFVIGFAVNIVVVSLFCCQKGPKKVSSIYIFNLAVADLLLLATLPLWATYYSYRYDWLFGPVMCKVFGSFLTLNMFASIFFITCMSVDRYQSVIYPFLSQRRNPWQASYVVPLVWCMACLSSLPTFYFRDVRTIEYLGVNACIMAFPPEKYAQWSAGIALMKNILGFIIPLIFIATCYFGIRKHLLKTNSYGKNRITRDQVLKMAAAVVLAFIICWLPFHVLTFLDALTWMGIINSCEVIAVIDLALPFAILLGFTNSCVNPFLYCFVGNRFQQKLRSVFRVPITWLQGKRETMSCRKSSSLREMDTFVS
# [1] = biological target: T2, Angiotensin II receptor (Rattus norvegicus) (UniProt P29089+P25095+P35351); assay: In vitro agonist activity relative to angiotensin II measured in rabbit aorta strip assay.; type: functional, tissue-based
# [2] = biological target: T2, Angiotensin II receptor (Rattus norvegicus); assay: In vivo antagonist activity (ANG II like) expressed by blood pressure increase (mHg) produced by […] iv injection of compound in rats; type: functional, organism-based
# Procedure, shortened: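 Rat blood pressure assay after Regoli et al.; residual ANG II-like activity read as mmHg rise in blood pressure following a one microgram intravenous bolus of compound; n = 5.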
Structure (SMILES),pA2 (Angiotensin II receptor),Activity [1],ID50 (ng min-1 rat-1) [2]
CC[C@H](C)[C@H](NC(=O)[C@H]1N(C(=O)[C@H](Cc2c[nH]cn2)NC(=O)[C@@H](NC(=O)[C@H](Cc2ccc(O)cc2)NC(=O)[C@@H](NC(=O)[C@H](CCCN=C(N)N)NC(=O)CNC)C(C)C)[C@@H](C)CC)CSC1(C)C)C(=O)O,7.5,–,–
CC[C@H](C)[C@H](NC(=O)[C@H]1CSCN1C(=O)[C@H](Cc1c[nH]cn1)NC(=O)[C@@H](NC(=O)[C@H](Cc1ccc(O)cc1)NC(=O)[C@@H](NC(=O)[C@H](CCCN=C(N)N)NC(=O)CNC)C(C)C)[C@@H](C)CC)C(=O)O,–,0%,–
CC[C@H](C)[C@H](NC(=O)[C@H](Cc1ccc(O)cc1)NC(=O)[C@@H](NC(=O)[C@H](CCCN=C(N)N)NC(=O)CNC)C(C)C)C(=O)N[C@@H](Cc1c[nH]cn1)C(=O)N1CCC[C@H]1C(=O)N[C@H](Cc1ccccc1)C(=O)O,9,0%,12.5
CC[C@H](C)[C@H](NC(=O)[C@@H]1CCCN1C(=O)[C@H](Cc1c[nH]cn1)NC(=O)[C@@H](NC(=O)[C@H](Cc1ccc(O)cc1)NC(=O)[C@@H]1CCCN1C(=O)[C@H](CCCN=C(N)N)NC(=O)CNC)[C@@H](C)CC)C(=O)O (H-[Sar]RPYIHPI-OH),7.17,1.5%,–
CC[C@H](C)[C@H](NC(=O)[C@H](Cc1ccc(O)cc1)NC(=O)[C@H](C)NC(=O)[C@H](CCCN=C(N)N)NC(=O)CNC)C(=O)N[C@@H](Cc1c[nH]cn1)C(=O)N1CCC[C@H]1C(=O)N[C@@H](Cc1ccccc1)C(=O)O (H-[Sar]RAYIHPF-OH),–,38%,–
CNCC(=O)N[C@@H](CCCN=C(N)N)C(=O)N[C@H](C(=O)N[C@@H](Cc1ccc(O)cc1)C(=O)N1CSC(C)(C)[C@H]1C(=O)N[C@@H](Cc1c[nH]cn1)C(=O)N1CCC[C@H]1C(=O)N[C@H](Cc1ccccc1)C(=O)O)C(C)C,7.5,–,–
CC[C@H](C)[C@@H](C(=O)N[C@@H](Cc1c[nH]cn1)C(=O)N1CCC[C@H]1C(=O)N[C@@H](Cc1ccccc1)C(=O)O)N(C)C(=O)[C@H](Cc1ccc(O)cc1)NC(=O)[C@@H](NC(=O)[C@H](CCCN=C(N)N)NC(=O)CNC)C(C)C,–,20%,–
CC[C@H](C)[C@H](NC(=O)[C@@H]1CCCN1C(=O)[C@H](Cc1c[nH]cn1)NC(=O)[C@@H](NC(=O)[C@H](Cc1ccc(O)cc1)NC(=O)[C@@H](NC(=O)[C@H](CCCN=C(N)N)NC(=O)CNC)C(C)C)C(C)(C)SC)C(=O)O (H-[Sar]RVY[Pen](Me)HPI-OH),9,–,–
CC[C@H](C)[C@H](NC(=O)[C@@H]1CCCN1C(=O)[C@H](Cc1c[nH]cn1)NC(=O)[C@@H]1CCCN1C(=O)[C@H](Cc1ccc(O)cc1)NC(=O)[C@@H](NC(=O)[C@H](CCCN=C(N)N)NC(=O)CNC)C(C)C)C(=O)O (H-[Sar]RVYPHPI-OH),8.7,0%,20
CC[C@H](C)[C@H](NC(=O)C(C)(C)NC(=O)[C@H](Cc1c[nH]cn1)NC(=O)[C@@H](NC(=O)[C@H](Cc1ccc(O)cc1)NC(=O)[C@@H](NC(=O)[C@H](CCCN=C(N)N)NC(=O)CNC)C(C)C)[C@@H](C)CC)C(=O)O (H-[Sar]RVYIH[Aib]I-OH),8,0%,60
CC[C@@H](C)[C@@H](NC(=O)[C@H](Cc1ccc(O)cc1)NC(=O)[C@@H](NC(=O)[C@H](CCCN=C(N)N)NC(=O)CNC)C(C)C)C(=O)N[C@@H](Cc1c[nH]cn1)C(=O)N1CCC[C@H]1C(=O)NC(C)(C)C(=O)O,–,0%,–
CC[C@H](C)[C@H](NC(=O)[C@@H]1CCCN1C(=O)[C@H](Cc1c[nH]cn1)NC(=O)[C@@H]1N(C(=O)[C@H](Cc2ccc(O)cc2)NC(=O)[C@@H](NC(=O)[C@H](CCCN=C(N)N)NC(=O)CNC)C(C)C)CSC1(C)C)C(=O)O,–,0%,25
CC[C@H](C)[C@H](NC(=O)[C@@H]1CCCN1C(=O)[C@H](Cc1c[nH]cn1)NC(=O)C1(NC(=O)[C@H](Cc2ccc(O)cc2)NC(=O)[C@@H](NC(=O)[C@H](CCCN=C(N)N)NC(=O)CNC)C(C)C)CCCC1)C(=O)O (H-[Sar]RVY[Ac5c]HPI-OH),8.3,0%,10
"CNCC(=O)N[C@@H](CCCN=C(N)N)C(=O)N(C)[C@@H](C)C(=O)N[C@@H](Cc1ccc(O)cc1)C(=O)N1CSC(C)(C)[C@H]1C(=O)N[C@@H](Cc1c[nH]cn1)C(=O)N1CCC[C@H]1C(=O)NC(C)(C)C(=O)O (H-[Sar]R[NMeA]Y[Thz(5,5-Me2)]HP[Aib]-OH)",< 6,–,–
CC[C@H](C)[C@H](NC(=O)[C@@H]1CCCN1C(=O)[C@H](Cc1c[nH]cn1)NC(=O)[C@H](Cc1ccc(O)cc1)NC(=O)[C@H](Cc1ccc(O)cc1)NC(=O)[C@@H](NC(=O)[C@H](CCCN=C(N)N)NC(=O)CNC)C(C)C)C(=O)O,9.6,–,–
CC[C@H](C)[C@H](NC(=O)[C@@H]1CCCN1C(=O)[C@H](Cc1c[nH]cn1)NC(=O)[C@](C)(Cc1ccc(O)cc1)NC(=O)[C@H](Cc1ccc(O)cc1)NC(=O)[C@@H](NC(=O)[C@H](CCCN=C(N)N)NC(=O)CNC)C(C)C)C(=O)O,8.25,0%,100
CC[C@H](C)[C@H](NC(=O)[C@H](Cc1ccc(O)cc1)NC(=O)[C@H](C)N(C)C(=O)[C@H](CCCN=C(N)N)NC(=O)CNC)C(=O)N[C@@H](Cc1c[nH]cn1)C(=O)N1CCC[C@H]1C(=O)N[C@@H](Cc1ccccc1)C(=O)O,–,120%,–
CC[C@H](C)[C@H](NC(=O)[C@@H]1CCCN1C(=O)[C@H](Cc1c[nH]cn1)NC(=O)[C@H]([C@@H](C)CC)N(C)C(=O)[C@H](Cc1ccc(O)cc1)NC(=O)[C@@H](NC(=O)[C@H](CCCN=C(N)N)NC(=O)CNC)C(C)C)C(=O)O,7.64,0%,–
CC[C@H](C)[C@H](NC(=O)[C@H](C)N(C)C(=O)[C@H](Cc1c[nH]cn1)NC(=O)[C@@H](NC(=O)[C@H](Cc1ccc(O)cc1)NC(=O)[C@@H](NC(=O)[C@H](CCCN=C(N)N)NC(=O)CNC)C(C)C)[C@@H](C)CC)C(=O)O (H-[Sar]RVYIH[NMeA]I-OH),8.4,0%,20
CC[C@H](C)[C@H](NC(=O)[C@@H]1CSCN1C(=O)[C@H](Cc1c[nH]cn1)NC(=O)[C@@H](NC(=O)[C@H](Cc1ccc(O)cc1)NC(=O)[C@@H](NC(=O)[C@H](CCCN=C(N)N)NC(=O)CNC)C(C)C)[C@@H](C)CC)C(=O)O,9.7,–,–
CC[C@H](C)[C@H](NC(=O)[C@@H]1N(C(=O)[C@H](Cc2c[nH]cn2)NC(=O)[C@@H](NC(=O)[C@H](Cc2ccc(O)cc2)NC(=O)[C@@H](NC(=O)[C@H](CCCN=C(N)N)NC(=O)CNC)C(C)C)[C@@H](C)CC)CSC1(C)C)C(=O)O,–,4%,250
CC[C@H](C)[C@H](NC(=O)[C@H](Cc1ccc(O)cc1)NC(=O)[C@@H](NC(=O)[C@H](CCCN=C(N)N)NC(=O)CNC)C(C)C)C(=O)N[C@@H](Cc1c[nH]cn1)C(=O)N1CCC[C@H]1C(=O)NC(C)(C)C(=O)O,8.7,–,–
CC[C@H](C)[C@H](NC(=O)[C@H]1C[S+]([O-])CN1C(=O)[C@H](Cc1c[nH]cn1)NC(=O)[C@@H](NC(=O)[C@H](Cc1ccc(O)cc1)NC(=O)[C@@H](NC(=O)[C@H](CCCN=C(N)N)NC(=O)CNC)C(C)C)[C@@H](C)CC)C(=O)O (stereo not given in full) (H-[Sar]RVYIH[X2]I-OH),6.7,–,–
CC[C@H](C)[C@H](NC(=O)[C@@H]1CCCN1C(=O)[C@H](Cc1c[nH]cn1)NC(=O)[C@@H](NC(=O)[C@H](Cc1ccc(O)cc1)NC(=O)[C@@H](NC(=O)[C@H](CCCN=C(N)N)NC(=O)CNC)C(C)C)[C@@H](C)CC)C(=O)O,–,0%,10
CC[C@H](C)[C@H](NC(=O)[C@@H]1CCCN1C(=O)[C@H](Cc1c[nH]cn1)NC(=O)[C@H]1N(C(=O)[C@H](Cc2ccc(O)cc2)NC(=O)[C@@H](NC(=O)[C@H](CCCN=C(N)N)NC(=O)CNC)C(C)C)CSC1(C)C)C(=O)O,9,–,–
CNCC(=O)N[C@@H](CCCN=C(N)N)C(=O)N[C@H](C(=O)N[C@@H](Cc1ccc(O)cc1)C(=O)N1CSC(C)(C)[C@@H]1C(=O)N[C@@H](Cc1c[nH]cn1)C(=O)N1CCC[C@H]1C(=O)N[C@H](Cc1ccccc1)C(=O)O)C(C)C,–,0%,1000
CNCC(=O)N[C@@H](CCCN=C(N)N)C(=O)N[C@H](C(=O)N[C@@H](Cc1ccc(O)cc1)C(=O)NC1(C(=O)N[C@@H](Cc2c[nH]cn2)C(=O)N2CCC[C@H]2C(=O)N[C@@H](Cc2ccccc2)C(=O)O)CCCC1)C(C)C (H-[Sar]RVY[Ac5c]HPF-OH),–,70%,–
